Measurements reported in ChEMBL document CHEMBL1122760, “Synthesis and biological properties of some cyclic phosphotriesters derived from 2'-deoxy-5-fluorouridine” (1984).
≈ marks a conversion by molar mass, not a printed value.

Legend:
L1210 [1] = test: Dose inhibiting L1210/0 murine leukemia cell proliferation by 50%; format: functional; conditions: Mus musculus, read-out: ID50 (the source's name)
Procedure, shortened: (§1)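 L1210 cells (5×10^4 per well) grown in Eagle's MEM with 10% inactivated fetal calf serum, 2 mM L-glutamine, 0.075% NaHCO3, then exposed to varying test compound concentrations for 48 h at 37 °C in humidified CO2 atmosphere; growth linear over this period. Cells counted by Coulter counter; ID50 = concentration reducing living cell number by 50%.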

L1210 [2] = test: Dose inhibiting L1210/Br-dUrd murine leukemia cell proliferation by 50%; format: functional; conditions: Mus musculus, read-out: ID50 (the source's name); procedure, shortened: as §1
L1210 [3] = test: Dose inhibiting L1210/0 murine leukemia cell proliferation by 50% in presence of 500 ug/mL of dCyd.; format: functional; conditions: Mus musculus, read-out: ID50 (the source's name)
[4] = Ki/Km values of L1210/0 dTMP synthase for the compound was determined.
[5] = Ratio of ID50 for L1210/0 cell growth and ID50 for L1210/BdUrd cell growth.; format: functional
L1210 [6] = test: Dose inhibiting L1210/0 murine leukemia cell proliferation by 50% in presence of 125 ug/mL of dUrd.; format: functional; conditions: Mus musculus, read-out: ID50 (the source's name)
[7] = Ratio of ID50 upon addition of dThd to the ID50 upon addition of dUrd against the L1210/0 cell proliferation.; format: functional
L1210 [8] = test: Dose inhibiting L1210/0 murine leukemia cell proliferation by 50% in presence of 5 ug/mL of dThd.; format: functional; conditions: Mus musculus, read-out: ID50 (the source's name)

SMILES | IC50 (L1210 [1]) [µg/mL] | IC50 (L1210 [2]) [µg/mL] | IC50 (L1210 [3]) [µg/mL] | Ratio [4] | Ratio [5] | IC50 (L1210 [6]) [µg/mL] | Ratio [7] | IC50 (L1210 [8]) [µg/mL]
O=c1[nH]c(=O)n([C@H]2C[C@H](O)[C@@H](COP3(=O)OCC(O)CO3)O2)cc1F (stereo partly drawn) | 0.32 (≈ 0.837 µM) | 165 (≈ 432 µM) | 2.04 | > 60 | 516 | 3.87 | >258 | > 1000
O=c1[nH]c(=O)n([C@H]2C[C@H](O)[C@@H](COP3(=O)OCC(F)(F)CO3)O2)cc1F | 0.003 (≈ 0.00746 µM) | 2.42 (≈ 6.02 µM) | 0.036 | > 110 | 807 | 0.048 | 5637 | 270
O=c1[nH]c(=O)n([C@H]2C[C@H](O)[C@@H](COP3(=O)OCCCO3)O2)cc1F | 0.275 (≈ 0.751 µM) | 197 (≈ 538 µM) | 1.38 | > 110 | 716 | 13.2 | >7.58 | > 100
O=c1[nH]c(=O)n([C@H]2C[C@H](O)[C@@H](CO)O2)cc1F [FLOXURIDINE] | 0.001 (≈ 0.00406 µM) | 1.75 (≈ 7.11 µM) | – | 66.5 | 1750 | 0.02 | 1700 | 34
O=c1[nH]c(=O)n([C@H]2C[C@H](O)[C@@H](COP(=O)(O)O)O2)cc1F [5-FLUORODEOXYURIDYLATE] | 0.002 (≈ 0.00613 µM) | 2.43 (≈ 7.45 µM) | – | 0.0099 | 1215 | 0.044 | >2273 | > 100
